Calls of active or inactive are those of the source. No cut-off for these calls is given here.
Assays:
[1] = biological target: T1, 5-hydroxytryptamine receptor 2C (Homo sapiens, UniProt P28335); test: Antagonist activity at human 5HT2C receptor expressed in HEK293 cells assessed as inhibition of 5HT-induced intracellular calcium release measured for 90 secs by fluorescence assay; type: functional, cell-based
T1 sequence (P28335 whole entry): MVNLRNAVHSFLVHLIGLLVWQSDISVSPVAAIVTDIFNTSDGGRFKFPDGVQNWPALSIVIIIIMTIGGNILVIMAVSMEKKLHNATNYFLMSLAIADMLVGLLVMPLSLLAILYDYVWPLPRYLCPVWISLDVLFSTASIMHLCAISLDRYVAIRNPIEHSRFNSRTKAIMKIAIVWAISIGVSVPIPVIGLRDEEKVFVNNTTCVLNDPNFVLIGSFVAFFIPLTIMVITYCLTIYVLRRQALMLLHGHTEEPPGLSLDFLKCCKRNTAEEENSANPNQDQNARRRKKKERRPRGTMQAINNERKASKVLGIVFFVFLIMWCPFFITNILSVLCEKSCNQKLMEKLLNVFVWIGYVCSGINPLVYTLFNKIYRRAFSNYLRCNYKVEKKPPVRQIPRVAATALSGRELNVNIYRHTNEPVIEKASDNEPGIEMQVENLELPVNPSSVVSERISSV

[2] = biological target: T2, 5-hydroxytryptamine receptor 2A (Homo sapiens, UniProt P28223); type: functional, cell-based, HEK293
T2 sequence (P28223 whole entry): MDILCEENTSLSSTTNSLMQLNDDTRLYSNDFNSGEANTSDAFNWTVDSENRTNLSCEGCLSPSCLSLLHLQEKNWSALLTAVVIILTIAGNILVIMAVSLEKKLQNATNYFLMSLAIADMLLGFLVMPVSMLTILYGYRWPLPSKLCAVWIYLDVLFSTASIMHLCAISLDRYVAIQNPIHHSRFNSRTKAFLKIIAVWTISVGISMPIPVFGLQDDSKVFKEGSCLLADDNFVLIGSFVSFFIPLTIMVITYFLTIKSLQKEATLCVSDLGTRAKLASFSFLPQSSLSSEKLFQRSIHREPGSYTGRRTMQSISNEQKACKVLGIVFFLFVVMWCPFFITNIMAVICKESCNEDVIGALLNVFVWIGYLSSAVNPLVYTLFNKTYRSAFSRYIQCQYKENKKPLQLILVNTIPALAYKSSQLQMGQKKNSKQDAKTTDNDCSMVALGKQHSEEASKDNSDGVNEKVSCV

[3] = biological target: T3, 5-hydroxytryptamine receptor 2C (Rattus norvegicus) (UniProt P08909); test: Displacement of [125I]-N-(p-I-Bn)-THAZ from 5HT2C in rat cerebral cortex membrane up to 50 uM after 1 hr by scintillation counting analysis; type: cell membranes
T3 sequence (whole entry): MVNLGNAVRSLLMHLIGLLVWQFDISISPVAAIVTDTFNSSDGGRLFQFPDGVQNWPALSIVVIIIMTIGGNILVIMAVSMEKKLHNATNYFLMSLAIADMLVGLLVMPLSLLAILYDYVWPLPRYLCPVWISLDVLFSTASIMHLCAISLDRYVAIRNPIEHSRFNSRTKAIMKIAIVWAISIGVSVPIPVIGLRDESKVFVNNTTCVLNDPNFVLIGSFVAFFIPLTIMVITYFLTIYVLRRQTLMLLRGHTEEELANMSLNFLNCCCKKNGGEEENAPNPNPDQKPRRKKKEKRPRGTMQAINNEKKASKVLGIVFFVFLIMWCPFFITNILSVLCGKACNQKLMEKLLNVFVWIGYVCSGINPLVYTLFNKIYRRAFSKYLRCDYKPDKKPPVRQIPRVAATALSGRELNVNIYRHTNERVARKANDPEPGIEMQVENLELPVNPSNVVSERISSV

[4] = biological target: T3, 5-hydroxytryptamine receptor 2C (Rattus norvegicus); test: Displacement of [125I]-N-(p-I-Bn)-THAZ from 5HT2C receptor in rat midbrain membrane after 1 hr by scintillation counting analysis; type: cell membranes
[5] = biological target: T3, 5-hydroxytryptamine receptor 2C (Rattus norvegicus); test: Displacement of [125I]-N-(p-I-Bn)-THAZ from 5HT2C receptor in rat hippocampal membrane after 1 hr by scintillation counting analysis; type: cell membranes; conditions: Hippocampus
[6] = biological target: T3, 5-hydroxytryptamine receptor 2C (Rattus norvegicus); test: Displacement of [125I]-N-(p-I-Bn)-THAZ from 5HT2C receptor in rat cerebellum membrane after 1 hr by scintillation counting analysis; type: cell membranes
[7] = biological target: T3, 5-hydroxytryptamine receptor 2C (Rattus norvegicus); test: (§1) Displacement of [125I]-N-(p-I-Bn)-THAZ from 5HT2C receptor in rat cerebral cortex membrane after 1 hr by scintillation counting analysis; type: cell membranes
[8] = biological target: T4, 5-hydroxytryptamine receptor 2C (Rattus norvegicus, UniProt P08909); test: as §1; type: cell membranes
T4 sequence (P08909 whole entry): T3 sequence (whole entry)

[9] = biological target: T1, 5-hydroxytryptamine receptor 2C; test: Displacement of [3H]mesulergine from human 5HT2C receptor expressed in tsA201 cell membranes after 1 hr by scintillation counting analysis
[10] = biological target: T2, 5-hydroxytryptamine receptor 2A; test: biochemical; type: cell-based, tsA201
[11] = biological target: T5, 5-hydroxytryptamine receptor 2C (Homo sapiens) (UniProt P28335); test: Agonist activity at human 5HT2C receptor expressed in HEK293 cells assessed as induction of intracellular calcium release up to 1000 uM measured up to 90 secs by fluorescence assay; type: functional, cell-based
T5 sequence (whole entry): T1 sequence (P28335 whole entry)
Procedure, shortened: (§2)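 Stable polyclonal 5-HT2A or 5-HT2C HEK293 cells seeded on poly-D-lysine plates (6 × 10⁴ cells/well). Next day loaded with Fluo-4/AM for 1 h at 37 °C in HBSS/20 mM HEPES/1 mM CaCl₂/1 mM MgCl₂/2.5 mM probenecid, pH 7.4. Fluorescence (485 ex/525 em) recorded before and up to 90 s after agonist. Response relative to 5-HT on the same plate. Duplicate, at least three times.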

[12] = biological target: T2, 5-hydroxytryptamine receptor 2A; test: Agonist activity at human 5HT2A receptor expressed in HEK293 cells assessed as induction of intracellular calcium release up to 1000 uM measured up to 90 secs by fluorescence assay; type: functional, cell-based; procedure, shortened: as §2
[13] = biological target: T5, 5-hydroxytryptamine receptor 2C (Homo sapiens); test: Agonist activity at human 5HT2C receptor expressed in HEK293 cells assessed as accumulation of IP1 incubated for 1 hr at 37 degC followed by 15 mins at RT by TR-FRET assay relative to 5HT; type: functional, cell-based
Procedure, shortened: (§3)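 Polyclonal HEK293 lines stably expressing human 5-HT2A (variant 1) or 5-HT2C (INI isoform), detached and suspended at 1 × 10⁷ cells/mL in HBSS with 20 mM HEPES, 1 mM CaCl₂, 1 mM MgCl₂, pH 7.4. Ligands in buffer with 40 mM LiCl. Incubated 1 h at 37 °C, then 15 min RT. IP1 read by HTRF 665/615 ratio. Triplicate, at least four times.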

[14] = biological target: T2, 5-hydroxytryptamine receptor 2A; test: Agonist activity at human 5HT2A receptor expressed in HEK293 cells assessed as accumulation of IP1 incubated for 1 hr at 37 degC followed by 15 mins at RT by TR-FRET assay relative to 5HT; type: functional, cell-based; procedure, shortened: as §3
[15] = biological target: T5, 5-hydroxytryptamine receptor 2C (Homo sapiens); test: Agonist activity at human 5HT2C receptor expressed in HEK293 cells assessed as induction of intracellular calcium release by fluorescence assay relative to 5HT; type: functional, cell-based; procedure, shortened: as §2
[16] = biological target: T2, 5-hydroxytryptamine receptor 2A; test: Agonist activity at human 5HT2A receptor expressed in HEK293 cells assessed as induction of intracellular calcium release by fluorescence assay relative to 5HT; type: functional, cell-based; procedure, shortened: as §2
[17] = biological target: T2, 5-hydroxytryptamine receptor 2A; test: Agonist activity at human 5HT2A receptor expressed in HEK293 cells assessed as accumulation of IP1 incubated for 1 hr at 37 degC followed by 15 mins at RT by TR-FRET assay; type: functional, cell-based
[18] = biological target: T1, 5-hydroxytryptamine receptor 2C; test: Agonist activity at human 5HT2C receptor expressed in HEK293 cells assessed as accumulation of IP1 incubated for 1 hr at 37 degC followed by 15 mins at RT by TR-FRET assay; type: functional, cell-based
[19] = biological target: T1, 5-hydroxytryptamine receptor 2C; test: Agonist activity at human 5HT2C receptor expressed in HEK293 cells assessed as induction of intracellular calcium release measured for 90 secs by fluorescence assay; type: functional, cell-based; conditions: read-out: EC50
[20] = biological target: T2, 5-hydroxytryptamine receptor 2A; test: Agonist activity at human 5HT2A receptor expressed in HEK293 cells assessed as induction of intracellular calcium release measured for 90 secs by fluorescence assay; type: functional, cell-based
[21] = biological target: T5, 5-hydroxytryptamine receptor 2C (Homo sapiens); test: Agonist activity at human 5HT2C receptor expressed in HEK293 cells assessed as induction of intracellular calcium release at 100 to 1000 uM by fluorescence assay; type: functional, cell-based
Procedure, shortened: (§4)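 Stable polyclonal h5-HT2A or h5-HT2C HEK293 cells plated on poly-D-lysine wells, loaded next day with Fluo-4/AM for 1 h at 37 °C. Buffer was HBSS with 20 mM HEPES, 1 mM CaCl₂, 1 mM MgCl₂, 2.5 mM probenecid, pH 7.4. Fluorescence read at 485/525 nm before and up to 90 s after agonist addition. Responses normalised to 5-HT on the same plate. Duplicate, 4−10 experiments.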

[22] = biological target: T2, 5-hydroxytryptamine receptor 2A; test: Agonist activity at human 5HT2A receptor expressed in HEK293 cells assessed as induction of intracellular calcium release at 100 to 1000 uM by fluorescence assay; type: functional, cell-based; procedure, shortened: as §4
[23] = biological target: T5, 5-hydroxytryptamine receptor 2C (Homo sapiens); test: Ratio of EC50 for human 5HT2C receptor by calcium fiux-based fluorescence assay to […] accumulation-based TR-FRET assay; type: functional
[24] = biological target: T2, 5-hydroxytryptamine receptor 2A; test: Ratio of EC50 for human 5HT2A receptor by calcium fiux-based fluorescence assay to EC50 for 5HT2A by IP1 accumulation-based TR-FRET assay; type: functional
[25] = biological target: T2, 5-hydroxytryptamine receptor 2A; test: Antagonist activity at human 5HT2A receptor expressed in HEK293 cells assessed as inhibition of 5HT-induced intracellular calcium release at 1 mM measured for 90 secs by fluorescence assay; type: functional, cell-based
Procedure, shortened: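 Fluo-4/Ca²⁺ read-out in stable h5-HT2A or h5-HT2C HEK293 cells (HBSS/HEPES/probenecid buffer, pH 7.4). Antagonist was added after the dye-loading wash, then cells were challenged with an EC₇₅−EC₈₅ concentration of 5-HT. Emission at 525 nm was monitored up to 90 s after agonist addition. Duplicate, repeated in independent experiments.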

[26] = biological target: T2, 5-hydroxytryptamine receptor 2A; test: Agonist activity at human 5HT2A receptor expressed in HEK293 cells assessed as induction of intracellular calcium release at 1 mM measured for 90 secs by fluorescence assay; type: functional, cell-based; procedure, shortened: as §4

CN1CC2c3ccccc3Oc3ccc(Cl)cc3C2C1 (racemic) [ASENAPINE]
Ki [1]: 0.0025 µM
Ki ([2]; read-out: Ki): 0.00091 µM

CN1CCN2c3ccccc3Cc3ccccc3C2C1 (stereo unspecified)
Activity [3]: inactive
Activity [4]: inactive
Activity [5]: inactive
Activity [6]: inactive

O=c1c2c(on1Cc1ccc(I)cc1)CCNCC2
Activity [4]: inactive
Activity [7]: Dose-dependent effect
Ki [8]: 0.0102 µM
Activity [5]: inactive
Activity [6]: inactive
Ki [9]: 0.31 µM

CCn1oc2c(c1=O)CCNCC2
Ki [9]: 300 µM
Ki ([10]; read-out: Ki): 300 µM
Activity [11]: Active
Activity [12]: Active

Clc1cncc(N2CCNCC2)n1 [MK-212]
Emax [13]: 93%
Emax [14]: 101%
Emax [15]: 93%
Emax [16]: 97%
Ki [9]: 3.4 µM
Ki ([10]; read-out: Ki): 21 µM
EC50 [17]: 1.2 µM
EC50 [18]: 0.16 µM
EC50 [19]: 0.028 µM
EC50 ([20]; read-out: EC50): 0.42 µM

COc1noc2c1CNCC2
Activity [11]: Active
Activity [12]: Active

c1ccc(COc2noc3c2CNCC3)cc1
Activity [21]: Active
Activity [22]: Active

Clc1cccc(COc2cncc(N3CCNCC3)n2)c1
Emax [13]: 109%
Emax [14]: 90%
Emax [15]: 103%
Emax [16]: 88%
Ki [9]: 0.0093 µM
Ki ([10]; read-out: Ki): 0.081 µM
EC50 [17]: 0.14 µM
EC50 [18]: 0.0081 µM
EC50 [19]: 0.0019 µM
EC50 ([20]; read-out: EC50): 0.076 µM

CCCn1oc2c(c1=O)CCNCC2
Ki [9]: 100 µM
Ki ([10]; read-out: Ki): 100 µM
Activity [11]: Active
Activity [12]: Active

OC(c1ccccc1)C1CCN(CCc2ccccc2)CC1 (stereo unspecified) [GLEMANSERIN]
Ki [1]: 10 µM
Ki ([2]; read-out: pKi (converted)): 0.00245 µM

COc1noc2c1CCNCC2
Emax [15]: 80%
Ki [9]: 300 µM
Ki ([10]; read-out: Ki): 300 µM
Activity [12]: Active
EC50 [19]: 12 µM

c1ccc(COc2noc3c2CCNCC3)cc1
Ratio EC50 [23]: 2
Ratio EC50 [24]: 2
Emax [13]: 105%
Emax [14]: 77%
Emax [15]: 84%
Emax [16]: 59%
Ki [9]: 1.2 µM
Ki ([10]; read-out: Ki): 3.3 µM
EC50 [17]: 1.3 µM
EC50 [18]: 0.23 µM
EC50 [19]: 0.1 µM
EC50 ([20]; read-out: EC50): 0.24 µM

NCCc1c[nH]c2ccc(O)cc12
Activity [3]: inactive
Activity [4]: inactive
Activity [5]: inactive
Activity [6]: inactive

COc1noc2c1CCN(C)CC2
Activity [25]: inactive
Ki [9]: > 300 µM
Ki ([10]; read-out: Ki): > 300 µM
Ki ([10]; read-out: pKi (converted)): > 316 µM
Activity [21]: Active
Activity [26]: inactive
EC50 ([20]; hek293, read-out: EC50): > 1000 µM
EC50 ([20]; read-out: pEC50 (converted)): > 1000 µM

Cc1cc2c(cc1Cl)N(C(=O)Nc1ccc(Oc3cccnc3C)nc1)CC2
Activity [3]: inactive

Cn1oc2c(c1=O)CCNCC2
Ki [9]: > 300 µM
Ki ([10]; read-out: Ki): > 300 µM
Ki ([10]; read-out: pKi (converted)): > 316 µM
Activity [21]: Active
Activity [22]: Active
